Experimental findings from publication PMC12123436 (RSC Chemical Biology, 2025) are described below.

The subject of data set [1] is U87-MG cells. Description: MTT. It counts as cell-based, human. The conditions noted are these: for IC50: read-out: IC50,dark, 4 h incubation in dark, dark 20 min, then 16 h dark. The method, boiled down: (§1)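 In an MTT assay, cells were incubated with test compound in the dark for 4 h. They were then kept dark or irradiated at 450 nm (10 mW cm−2) for 20 min, and held a further 16 h in the dark. IC50 values were obtained under dark and light conditions, and the phototoxicity index was taken as IC50,dark/IC50,light.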

The subject of data set [2] is MCF-7 cells. Nature of the data set: MTT. The data set is classed as cell-based. The note with it: for IC50: read-out: IC50,dark, 4 h incubation in dark, dark 20 min, then 16 h dark. The method, boiled down:
as §1

The subject of data set [3] is HEK293 cells. Description: MTT. The conditions noted are these: for IC50: read-out: IC50,dark, 4 h incubation in dark, dark 20 min, then 16 h dark. The data set is classed as cell-based. The method, boiled down: as §1
A further data set is described as follows: Photophysical. The data set is classed as physicochemical. The conditions noted are these: for λem: λex = 350 nm; for τo: λex = 375 nm.
Data set [4] in a line: Singlet oxygen quantum yield with 1,3-diphenylisobenzofuran as scavenger. It counts as physicochemical. The note with it: aerated CH3CN, 298 K, λex = 450 nm.
The nature of data set [5]: Emission response upon photoirradiation at 450 nm. The data set is classed as physicochemical. The conditions noted are these: for Emission lifetime τ after photoirradiation / λem after photoirradiation: 10 μM, aerated PBS/DMSO (9:1), 450 nm (10 mW cm−2) 20 min; for λem after photoirradiation: λex = 350 nm. The method, boiled down: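 Test compound (10 μM) in aerated PBS/DMSO (9:1, v/v) was irradiated at 450 nm (10 mW cm−2) for 20 min at 298 K. Photoproducts were followed by RP-HPLC and identified by ESI-MS. Emission was recorded before and after irradiation (λex 350 nm), and I/Io was taken as the ratio of these intensities. Lifetimes were measured at emission maxima (λex 375 nm).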

Data set [6] is described as follows: Phosphorogenic response towards BCN-OH. The data set is classed as physicochemical. The note with it: 10 μM, BCN-OH 500 μM, aerated PBS/DMSO (9:1), dark 16 h; for λem after incubation with BCN-OH: λex = 350 nm. The method, boiled down:
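Test compound (10 μM) was incubated with excess BCN-OH (500 μM) in aerated PBS/DMSO (9:1, v/v) at 298 K in the dark for 16 h. Emission was recorded with λex 350 nm, and I/Io was taken as intensity with versus without BCN-OH. Lifetimes were measured at emission maxima (λex 375 nm).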

Data set [7] has as its system U87-MG cells. Description: Cellular uptake by ICP-MS. It counts as cell-based, human. The conditions noted are these: 5 µM, 4 h, 37°C.
Data set [8] has as its system MCF-7 cells. Nature of the data set: Cellular uptake by ICP-MS. It counts as cell-based. The conditions noted are these: 5 µM, 4 h, 37°C.
Data set [9] relates to HEK293 cells. Nature of the data set: Cellular uptake by ICP-MS. The data set is classed as cell-based. The note with it: 5 µM, 4 h, 37°C.
Data set [10] deals with U87-MG cells. Nature of the data set: Annexin V/propidium iodide flow cytometry. It counts as cell-based, human. The conditions noted are these: 1 μM, 4 h, photoirradiation at 450 nm (10 mW cm−2) 20 min. The method, boiled down:
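Cells were pretreated with test compound (1 μM, 4 h), then kept unirradiated or continuously irradiated at 450 nm (10 mW cm−2) for 20 min. They were stained for 15 min with Alexa Fluor 647–Annexin V (λex 638 nm) and propidium iodide (100 μg mL−1 stock; λex 561 nm). Analysis was by flow cytometry.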
Background: Flow cytometry measures light scatter and fluorescence of single cells or particles in a stream.

Data set [11] deals with U87-MG cells. Description: Cellular uptake mechanism studies. It counts as cell-based, human. The note with it: 20 µM, 1 h.
For data set [12], the system named is U87-MG cells. Nature of the data set: Cell death mechanism studies by LSCM. The conditions noted are these: 5 μM, 4 h. The data set is classed as cell-based, human. The method, boiled down: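 For mitochondrial membrane potential, live cells were pretreated with test compound (5 μM, 4 h), then left unirradiated or irradiated at 450 nm (10 mW cm−2) for 20 min. They were stained with rhodamine 123 (5 μM, 15 min) and imaged by confocal microscopy (λex 488 nm, λem 500–550 nm).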

[13] abbreviates: potassium phosphate buffer (50 mM, pH 7.4)/CH3CN (1:1), 298 K.
Setting [14] is: + RGD peptide pretreatment (50 µM, 30 min).

Some results are limits rather than exact numbers.

On to [Ir(pqe)2(bpy-CONH2)](PF6) [complex 4], for which the “PI (IC50,dark/IC50,light)” value with U87-MG cells [1] is on record as 103; in the data set with MCF-7 cells [2], 105; with HEK293 cells [3] it was 100. The IC50 in the data set with U87-MG cells [1] worked out at 4.1 ± 0.2 µM; in the data set with MCF-7 cells [2], 4.2 ± 0.1 µM; with HEK293 cells [3], 5 ± 0.1 µM. Further, the λem in the data set “Photophysical” (CH3CN, 298 K) was found to be 631 nm; in the data set “Photophysical” (setting [13]), 648 nm. Also, the τo was determined as 0.67 μs in the data set “Photophysical” (CH3CN, 298 K); 4.23 μs in the data set “Photophysical” (EtOH/MeOH (4:1) glass, 77 K); 0.34 μs in “Photophysical” (setting [13]). In “Photophysical” (setting [13]), this substance yielded a Φem of 0.02.

In “Photophysical” (CH3CN, 298 K), “[Ir(pqe)2(bpy-CONH-S-Tz-Cl)](PF6) [complex 1]” registered a λem of 632 nm and a τo of 0.68 μs. The substance further showed a τo in the data set “Photophysical” (EtOH/MeOH (4:1) glass, 77 K) of 4.25 μs. In the data set “Photophysical” (setting [13]), this substance gave a Φem of 0.002, a λem of 650 nm and a τo of 0.23 μs. Moreover, the “1O2 quantum yield (ΦΔ)” value in data set [4] is 0.55.

On to “[Ir(pqe)2(bpy-CONH-S-Tz-S-Et)](PF6) [complex 2]”, for which, in the data set on U87-MG cells [1], the “PI (IC50,dark/IC50,light)” value is recorded as 138 and the IC50 came out at 11 ± 1 µM. In the data set on MCF-7 cells [2], the “PI (IC50,dark/IC50,light)” value stood at 150 and the IC50 turned out to be 15 ± 1 µM. In addition, in the data set with HEK293 cells [3], the “PI (IC50,dark/IC50,light)” value is reported as 133 and the IC50 is 12 ± 1 µM. For the same substance, in “Photophysical” (CH3CN, 298 K), the λem was found to be 631 nm and the τo is 0.60 μs. The same substance registered a τo in the data set “Photophysical” (EtOH/MeOH (4:1) glass, 77 K) of 4.38 μs. For the same substance, in the data set “Photophysical” (setting [13]), the Φem is 0.002, the λem is reported as 650 nm and the τo was 0.18 μs. Also, in data set [4], the “1O2 quantum yield (ΦΔ)” value was determined as 0.60. In addition, in [5], the “Emission lifetime τ after photoirradiation” value amounted to 0.29 μs and the λem after photoirradiation worked out at 648 nm. Also, in data set [6], the “Emission lifetime τ after incubation with BCN-OH” value turned out to be 0.37 μs and the “λem after incubation with BCN-OH” value was 631 nm.

As for “[Ir(pqe)2(bpy-CONH-S-Tz-S-RGD)](CF3COO) [conjugate 1-RGD]”, the “PI (IC50,dark/IC50,light)” value is reported as 325 in the data set with U87-MG cells [1], 236 in the data set on MCF-7 cells [2] and above 38 in the data set on HEK293 cells [3]. Moreover, the IC50 in the data set with U87-MG cells [1] is 26 ± 1 µM; in the data set on HEK293 cells [3] it was above 50 µM. The “Amount of iridium per average cell” value in the data set on U87-MG cells [7] (setting [14]) is reported as 0.34 fmol; in the data set with U87-MG cells [7] (− RGD), 0.70 fmol; in the data set with MCF-7 cells [8] (setting [14]) it was 0.25 fmol; in the data set on MCF-7 cells [8] (− RGD), 0.32 fmol; in the data set with HEK293 cells [9] (setting [14]), 0.030 fmol; in the data set on HEK293 cells [9] (− RGD), 0.032 fmol. The “Population of apoptotic cells” value in the data set with U87-MG cells [10] is given as 98.28%. For the same substance, the Φem worked out at 0.003 in “Photophysical” (CH3CN, 298 K) and 0.001 in “Photophysical” (setting [13]). Besides, the λem in the data set “Photophysical” (CH3CN, 298 K) came out at 631 nm; in the data set “Photophysical” (setting [13]) it was 648 nm. Besides, the τo in the data set “Photophysical” (CH3CN, 298 K) was found to be 0.58 μs; in the data set “Photophysical” (EtOH/MeOH (4:1) glass, 77 K), 4.14 μs; in “Photophysical” (setting [13]), 0.19 μs. The “Emission lifetime τ after photoirradiation” value in data set [5] is recorded as 0.26 μs. In [5], this substance displayed a λem after photoirradiation of 648 nm. For the same substance, the “Time to complete photodissociation of S,S-tetrazine moiety” value in [5] (steady-state irradiation at 450 nm, 298 K) stood at 20 min. Also, the “Emission lifetime τ after incubation with BCN-OH” value in data set [6] came to 0.33 μs. In data set [6], the “λem after incubation with BCN-OH” value is on record as 632 nm. For the same substance, the “Cellular uptake efficiency after metabolic or endocytosis inhibitors” value with U87-MG cells [11] (2-deoxy-D-glucose and oligomycin, or NH4Cl or chloroquine) is recorded as “substantially reduced”. Further, the “Amount of intracellular iridium at low temperature vs 37 °C” value in the data set on U87-MG cells [11] (4 °C) is “significantly decreased”. The “Internalisation after cation transporter inhibitor” value in the data set with U87-MG cells [11] (tetraethylammonium chloride (1 mM) pretreatment) was “remained unaffected”. Moreover, in the data set with U87-MG cells [12] (450 nm 20 min vs dark), the “Intracellular ROS (CM-H2DCFDA emission)” value is given as “effective intracellular ROS generation”. For the same substance, the “Mitochondrial membrane potential (rhodamine 123 emission)” value in the data set with U87-MG cells [12] (after 450 nm 20 min vs dark) was “significantly diminished in intensity”.

With “[Ir(pqe)2(bpy-CONH-SCN)](PF6) [complex 3]”, the “PI (IC50,dark/IC50,light)” value came to 135 in the data set with U87-MG cells [1], 125 in the data set on MCF-7 cells [2] and 88 in the data set with HEK293 cells [3]. For the same substance, the IC50 amounted to 2.7 ± 0.1 µM in the data set on U87-MG cells [1], 2.5 ± 0.1 µM in the data set on MCF-7 cells [2] and 3.5 ± 0.2 µM with HEK293 cells [3]. Further, the λem came to 634 nm in “Photophysical” (CH3CN, 298 K) and 648 nm in the data set “Photophysical” (setting [13]). Also, the τo in the data set “Photophysical” (CH3CN, 298 K) worked out at 0.69 μs; in “Photophysical” (EtOH/MeOH (4:1) glass, 77 K), 4.79 μs; in the data set “Photophysical” (setting [13]), 0.35 μs. In “Photophysical” (setting [13]), this substance displayed a Φem of 0.02. Besides, the “1O2 quantum yield (ΦΔ)” value in data set [4] turned out to be 0.81.

The IC50 is the concentration that gives 50% inhibition.
